Laboratory results: ChEMBL document CHEMBL1129519, “Optimal recognition of neutral endopeptidase and angiotensin-converting enzyme active sites by mercaptoacyldipeptides as a means to design potent dual inhibitors” (J Med Chem, 1996)

Legend:
[1] = molecular target: T1, Angiotensin-converting enzyme (Rattus norvegicus, UniProt P47820); experiment: Inhibitory activity against angiotensin I converting enzyme
T1 sequence (P47820 whole entry): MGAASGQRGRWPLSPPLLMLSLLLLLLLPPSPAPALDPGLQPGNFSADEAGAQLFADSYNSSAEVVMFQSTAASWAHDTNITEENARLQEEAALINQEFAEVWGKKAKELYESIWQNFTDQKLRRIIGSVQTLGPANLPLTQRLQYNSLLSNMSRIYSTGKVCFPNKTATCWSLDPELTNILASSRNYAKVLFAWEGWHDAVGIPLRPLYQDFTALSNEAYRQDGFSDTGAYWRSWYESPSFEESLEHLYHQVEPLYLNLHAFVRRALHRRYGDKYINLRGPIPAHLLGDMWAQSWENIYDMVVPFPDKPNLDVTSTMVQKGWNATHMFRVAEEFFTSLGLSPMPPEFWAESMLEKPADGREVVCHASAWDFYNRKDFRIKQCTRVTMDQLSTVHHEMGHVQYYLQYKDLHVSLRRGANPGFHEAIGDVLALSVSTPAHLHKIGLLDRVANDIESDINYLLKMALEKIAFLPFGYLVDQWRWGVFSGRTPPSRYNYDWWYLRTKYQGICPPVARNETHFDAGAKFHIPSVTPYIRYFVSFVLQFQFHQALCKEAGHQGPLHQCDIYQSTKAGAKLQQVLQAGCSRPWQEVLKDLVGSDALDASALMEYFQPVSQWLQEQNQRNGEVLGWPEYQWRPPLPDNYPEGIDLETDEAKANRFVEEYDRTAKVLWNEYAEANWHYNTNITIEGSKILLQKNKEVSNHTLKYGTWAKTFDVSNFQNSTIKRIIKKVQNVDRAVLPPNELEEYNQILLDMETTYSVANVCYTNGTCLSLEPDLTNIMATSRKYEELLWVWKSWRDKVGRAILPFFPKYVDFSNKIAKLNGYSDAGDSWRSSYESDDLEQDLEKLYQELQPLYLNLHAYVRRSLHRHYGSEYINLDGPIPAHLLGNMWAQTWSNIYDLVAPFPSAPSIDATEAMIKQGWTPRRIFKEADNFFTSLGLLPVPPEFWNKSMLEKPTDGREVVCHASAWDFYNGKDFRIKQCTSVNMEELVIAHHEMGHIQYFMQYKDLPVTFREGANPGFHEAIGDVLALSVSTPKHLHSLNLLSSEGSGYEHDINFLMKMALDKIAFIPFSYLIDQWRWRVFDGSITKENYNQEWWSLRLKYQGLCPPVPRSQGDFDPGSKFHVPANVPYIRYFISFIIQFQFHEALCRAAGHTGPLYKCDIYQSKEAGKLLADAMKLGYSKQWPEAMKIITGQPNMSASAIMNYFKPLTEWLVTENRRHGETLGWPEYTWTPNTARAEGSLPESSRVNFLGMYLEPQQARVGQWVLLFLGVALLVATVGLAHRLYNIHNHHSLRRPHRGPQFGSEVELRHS
Procedure, shortened: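 Rat testis enzyme purified to homogeneity, 0.02 pmol/100 µL final, preincubated 15 min at 37 °C with varied inhibitor levels in 50 mM Tris-HCl pH 8.0. N-Cbz-Phe-His-Leu then added to 0.05 mM final and run 15 min. Stopped with 2 M NaOH, His-Leu measured fluorimetrically (ex 365, em 495 nm) against a His-Leu calibration curve. IC50 as mean ± SEM of three independent determinations, each in triplicate.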

Neprilysin = molecular target: T2, Neprilysin (Oryctolagus cuniculus, UniProt P08049); experiment: Inhibitory activity was tested against neutral endopeptidase
T2 sequence (P08049 whole entry): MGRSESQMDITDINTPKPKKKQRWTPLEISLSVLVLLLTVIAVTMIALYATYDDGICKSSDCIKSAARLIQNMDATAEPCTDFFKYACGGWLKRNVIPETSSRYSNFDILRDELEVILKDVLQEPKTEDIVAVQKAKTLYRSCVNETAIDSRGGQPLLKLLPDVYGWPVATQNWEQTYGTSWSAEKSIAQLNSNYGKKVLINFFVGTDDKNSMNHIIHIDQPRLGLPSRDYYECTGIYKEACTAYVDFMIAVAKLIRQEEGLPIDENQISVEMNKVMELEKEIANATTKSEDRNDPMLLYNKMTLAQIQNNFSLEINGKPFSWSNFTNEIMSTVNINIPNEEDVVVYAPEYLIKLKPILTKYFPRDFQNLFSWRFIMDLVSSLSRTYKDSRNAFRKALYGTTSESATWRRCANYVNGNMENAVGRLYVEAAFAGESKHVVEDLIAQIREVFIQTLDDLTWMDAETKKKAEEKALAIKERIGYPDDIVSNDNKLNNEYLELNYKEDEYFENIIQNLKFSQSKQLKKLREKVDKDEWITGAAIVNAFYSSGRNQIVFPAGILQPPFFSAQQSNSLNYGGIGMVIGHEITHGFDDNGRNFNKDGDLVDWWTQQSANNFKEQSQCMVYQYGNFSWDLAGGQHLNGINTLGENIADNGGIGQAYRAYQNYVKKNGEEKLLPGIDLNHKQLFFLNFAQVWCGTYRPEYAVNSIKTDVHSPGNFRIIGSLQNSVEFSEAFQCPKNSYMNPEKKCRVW
Procedure, shortened: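 Rabbit kidney enzyme purified to homogeneity, 1 pmol/100 µL final, preincubated 15 min at 25 °C with or without rising inhibitor concentrations in 50 mM Tris-HCl pH 7.4. [3H]Tyr-D-Ala2-Leu-enkephalin then added to 20 nM final and run 30 min. Stopped with 0.5 M HCl, tritiated metabolites separated on polystyrene beads. IC50 as mean ± SEM of three independent determinations, each in triplicate.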

Structure (SMILES)	IC50 [1]	IC50 (Neprilysin)
CC(C)[C@H](NC(=O)[C@@H](S)CCc1ccccc1)C(=O)N[C@@H](Cc1ccc(O)cc1)C(=O)O	1.6 nM	10 nM
O=C(O)[C@H](Cc1ccc(O)cc1)NC(=O)[C@H](Cc1ccccc1)NC(=O)[C@@H](S)Cc1ccccc1	5.6 nM	2.9 nM
CC[C@@H](C)[C@H](NC(=O)[C@@H](S)C(C)OCc1ccccc1)C(=O)N[C@@H](Cc1ccc(O)cc1)C(=O)O (stereo not given in full)	7.1 nM	4.1 nM
CC[C@H](C)[C@H](NC(=O)[C@@H](S)Cc1ccccc1)C(=O)N[C@@H](Cc1ccc(O)cc1)C(=O)O	2.5 nM	3 nM
C[C@H](NC(=O)[C@@H](S)CCc1ccccc1)C(=O)N1CCCC1C(=O)O (stereo not given in full)	0.35 nM	20 nM
O=C(O)[C@H](COCc1ccccc1)NC(=O)[C@H](Cc1ccccc1)NC(=O)[C@@H](S)Cc1ccccc1	12 nM	50 nM
O=C(O)[C@H](Cc1ccc(O)cc1)NC(=O)[C@H](Cc1ccccc1)NC(=O)[C@@H](S)CCc1ccccc1	1.5 nM	20 nM
CCCC[C@H](NC(=O)[C@@H](S)Cc1ccccc1)C(=O)N[C@@H](Cc1ccc(O)cc1)C(=O)O	4 nM	2.8 nM
CC(c1ccccc1)[C@H](S)C(=O)N[C@H](C(=O)N1CCCC[C@H]1C(=O)O)C(C)C (stereo not given in full)	110 nM	180 nM
CC[C@H](C)[C@H](S)C(=O)N[C@@H](Cc1ccccc1)C(=O)N[C@@H](Cc1ccc(O)cc1)C(=O)O	10 nM	3.5 nM
CC[C@@H](C)[C@H](S)C(=O)N[C@H](C(=O)N[C@@H](Cc1ccc(O)cc1)C(=O)O)C(C)c1ccccc1 (stereo not given in full)	33 nM	32 nM
CC[C@@H](C)[C@H](NC(=O)[C@@H](S)C(C)C)C(=O)N[C@@H](Cc1ccc(O)cc1)C(=O)O	0.26 nM	1.4 nM
O=C(O)[C@H](Cc1ccccc1)NC(=O)[C@@H](S)Cc1ccccc1	44 nM	23 nM
C[C@H](NC(=O)[C@@H](S)Cc1ccccc1)C(=O)N1CCCC1	150 nM	22 nM
C=C(C)[C@@H]1CC[C@]2(C(=O)N[C@H](C(=O)O)[C@@H](C)CC)CC[C@]3(C)[C@H](CC[C@@H]4[C@@]5(C)CC[C@H](O)C(C)(C)[C@@H]5CC[C@]43C)[C@@H]12	6.3 nM	5.5 nM
CC[C@H](C)[C@H](S)C(=O)N[C@H](C(=O)N1CCC[C@H]1C(=O)O)C(C)C	0.58 nM	190 nM
C[C@H](NC(=O)[C@@H](S)Cc1ccccc1)C(=O)N1CCCCC1C(=O)O (stereo not given in full)	1.6 nM	9.5 nM
O=C(O)C1CCCN1C(=O)[C@H](Cc1ccccc1)NC(=O)[C@@H](S)Cc1ccccc1 (stereo not given in full)	1.1 nM	30 nM
C[C@H](NC(=O)[C@H](Cc1ccccc1)NC(=O)CS)C(=O)O	220 nM	14 nM
CC(C)C[C@H](NC(=O)[C@@H](S)Cc1ccccc1)C(=O)N[C@@H](Cc1ccc(O)cc1)C(=O)O	3 nM	2.2 nM

Structure (SMILES)	IC50 [1]	IC50 (Neprilysin)
O=C(O)[C@H](Cc1c[nH]c2ccccc12)NC(=O)[C@H](Cc1ccccc1)NC(=O)[C@@H](S)Cc1ccccc1	7.9 nM	50 nM
CC(C)[C@H](NC(=O)[C@@H](S)Cc1ccccc1)C(=O)N1CCCC1C(=O)O (stereo not given in full)	0.85 nM	24 nM
CC[C@@H](C)[C@H](NC(=O)[C@@H](S)Cc1ccccc1)C(=O)N1CCCC1C(=O)O (stereo not given in full)	1.7 nM	24 nM
CC(C)[C@H](NC(=O)[C@@H](S)Cc1ccccc1)C(=O)N[C@@H](Cc1ccc(O)cc1)C(=O)O	4 nM	3.6 nM
CC[C@H](C)[C@H](NC(=O)[C@@H](S)C(C)C)C(=O)N1C(C(=O)O)CC2CCCCC21 (stereo not given in full)	28 nM	175 nM
CC[C@H](C)[C@H](NC(=O)[C@@H](S)c1ccccc1)C(=O)N[C@@H](Cc1ccc(O)cc1)C(=O)O	3.5 nM	4.5 nM
O=C(O)[C@H](Cc1cccc2ccccc12)NC(=O)[C@H](Cc1ccccc1)NC(=O)[C@@H](S)Cc1ccccc1	50 nM	120 nM
C[C@H](NC(=O)[C@@H](S)Cc1ccccc1)C(=O)N1C(C(=O)O)CC2CCCCC21 (stereo not given in full)	0.4 nM	5.3 nM
C[C@H](NC(=O)[C@H](S)Cc1ccccc1)C(=O)N1CCC[C@H]1C(=O)O	25 nM	1.3 nM
CC[C@H](C)[C@H](S)C(=O)N[C@H](C(=O)N[C@@H](Cc1ccc(O)cc1)C(=O)O)C(C)C	1.9 nM	5.3 nM
CC[C@@H](C)[C@H](NC(=O)[C@@H](S)c1ccccc1)C(=O)N1CCCC1C(=O)O (stereo not given in full)	28 nM	130 nM
CC[C@H](C)[C@H](S)C(=O)N[C@@H](C)C(=O)N1c2ccccc2CC1C(=O)O (stereo not given in full)	3.3 nM	180 nM
CC(C)(NC(=O)[C@@H](S)CCc1ccccc1)C(=O)N1CCCC1C(=O)O (stereo not given in full)	1.6 nM	46 nM
O=C(NC1(C(=O)O)CCCC1)[C@H](Cc1ccccc1)NC(=O)[C@@H](S)Cc1ccccc1	30 nM	45 nM
CC(C)[C@H](NC(=O)[C@@H](S)Cc1ccccc1)C(=O)N1CC(O)CC1C(=O)O (stereo not given in full)	100 nM	63 nM
C[C@H](NC(=O)[C@@H](S)Cc1ccccc1)C(=O)O	40 nM	4 nM
O=C(O)[C@H](CSCc1ccccc1)NC(=O)[C@H](Cc1ccccc1)NC(=O)[C@@H](S)Cc1ccccc1	14 nM	40 nM
CC(OCc1ccccc1)[C@H](NC(=O)[C@@H](S)Cc1ccccc1)C(=O)N[C@@H](Cc1ccc(O)cc1)C(=O)O (stereo not given in full)	34 nM	100 nM
C[C@H](NC(=O)[C@@H](S)Cc1ccccc1)C(=O)N1CCC[C@H]1C(=O)O	0.3 nM	3.8 nM
C[C@H](NC(=O)[C@H](Cc1ccccc1)NC(=O)[C@@H](S)Cc1ccccc1)C(=O)O	7.1 nM	2.3 nM
